Here are results for three molecules from ChEMBL document CHEMBL1629676, “Inhibitory and bactericidal activities of daptomycin, vancomycin, and teicoplanin against methicillin-resistant Staphylococcus aureus isolates collected from 1985 to 2007” (2009).

SMILES strings stand for the structures. Converted amounts (≈) assume the structure as drawn.

The subject of experiment [1] is Staphylococcus aureus. The experiment is described as follows: Antimicrobial activity against methicillin-resistant Staphylococcus aureus assessed as >=3log10 CFU/ml reduction in bacterial growth after 24 to 48 hrs by CLSI method. It is filed as functional. In a few lines: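 MBC per CLSI: entire 0.1 ml from the MIC well and from wells 4 dilutions above the MIC spread on blood agar, dried 20 min, then spread evenly; incubated 35 to 37°C for 24 to 48 h. MBC taken as the lowest dilution giving ≥99.9% (≥3-log10 CFU/ml) reduction versus the growth control count.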

The test system of experiment [2] is Staphylococcus aureus. The experiment is described as follows: Antimicrobial activity against methicillin-resistant Staphylococcus aureus by broth dilution assay. The class given is functional.

For the molecule `CC(=O)N[C@@H]1[C@H](Oc2c3cc4cc2Oc2ccc(cc2Cl)[C@@H](O[C@@H]2O[C@@H](CO)[C@@H](O)[C@H](O)[C@@H]2NC(C)=O)[C@@H]2NC(=O)[C@H](NC(=O)[C@@H]4NC(=O)[C@H]4NC(=O)[C@@H](Cc5ccc(c(Cl)c5)O3)NC(=O)[C@H](N)c3ccc(O)c(c3)Oc3cc(O)cc4c3)c3ccc(O)c(c3)-c3c(O[C@H]4O[C@H](CO)[C@@H](O)[C@@H](O)[C@@H]4O)cc(O)cc3[C@@H](C(=O)O)NC2=O)O[C@@H](CO)[C@@H](O)[C@@H]1O`, in experiment [1], the MBC50 is 2 µg/mL (≈ 1.13 µM) and the MBC90 came to 32 µg/mL (≈ 18.1 µM). Besides, in experiment [2], the MIC50 (in general, an inhibitory concentration at the 50% level, which refers to growth in some studies and to a panel of isolates in others) is 1 µg/mL (≈ 0.566 µM); the MIC90 (commonly the lowest concentration that inhibits either 90% of growth or 90% of the strains tested, depending on the study) is 1 µg/mL (≈ 0.566 µM).

Consider `CCCCCCCCCC(=O)N[C@@H](Cc1c[nH]c2ccccc12)C(=O)N[C@H](CC(N)=O)C(=O)N[C@@H](CC(=O)O)C(=O)N[C@@H]1C(=O)NCC(=O)N[C@@H](CCCN)C(=O)N[C@@H](CC(=O)O)C(=O)N[C@H](C)C(=O)N[C@@H](CC(=O)O)C(=O)NCC(=O)N[C@H](CO)C(=O)N[C@@H]([C@H](C)CC(=O)O)C(=O)N[C@@H](CC(=O)c2ccccc2N)C(=O)O[C@@H]1C`, for which, in experiment [1], the MBC50 was 0.5 µg/mL (≈ 0.309 µM) and the MBC90 worked out at 1 µg/mL (≈ 0.617 µM). In experiment [2], this molecule displayed an MIC50 of 0.5 µg/mL (≈ 0.309 µM) and an MIC90 of 0.5 µg/mL (≈ 0.309 µM).

In the case of `CN[C@H](CC(C)C)C(=O)N[C@H]1C(=O)N[C@@H](CC(N)=O)C(=O)N[C@H]2C(=O)N[C@H]3C(=O)N[C@H](C(=O)N[C@H](C(=O)O)c4cc(O)cc(O)c4-c4cc3ccc4O)[C@H](O)c3ccc(c(Cl)c3)Oc3cc2cc(c3O[C@@H]2O[C@H](CO)[C@@H](O)[C@H](O)[C@H]2O[C@H]2C[C@](C)(N)[C@H](O)[C@H](C)O2)Oc2ccc(cc2Cl)[C@H]1O` [VANCOMYCIN], in experiment [1], the MBC50 is 1 µg/mL (≈ 0.69 µM) and the MBC90 stood at 1 µg/mL (≈ 0.69 µM). For the same molecule, in experiment [2], the MIC50 is 1 µg/mL (≈ 0.69 µM) and the MIC90 is 1 µg/mL (≈ 0.69 µM).
